In ChEMBL document CHEMBL1151165, “Characterization of the preferred stereochemistry for the neuropharmacologic actions of antillatoxin” (J Nat Prod, 2004):

Key:
[1] = Cytotoxicity in Sprague-Dawley rat CGN cells assessed as LDH release after 2 hrs; format: cell-based
Summary of the method: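 Rat cerebellar granule cells, 11-13 days in culture, exposed 2 h to the compound across a concentration range. LDH efflux into the culture medium was measured, and pEC50 was taken from concentration-response curves. Two separate experiments, each in triplicate, mean ± SEM.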

[2] = Increase in extracellular acidification rate in Sprague-Dawley rat CGN cells by cytosensor microphysiometer; format: cell-based
Summary of the method: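 Cerebellar granule neurons were cultured on porous polycarbonate membranes, and extracellular acidification rate was monitored by microphysiometry over a range of concentrations. Peak acidification rate is expressed as percent of basal proton efflux. Two separate experiments, each in duplicate, mean ± SEM.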

[3] = test system: Carassius auratus; assay: Ichthyotoxicity against Carassius auratus; format: organism-based; details: in vivo
[4] = Increase in cytoplasmic calcium influx in Sprague-Dawley rat CGN cells by FLIPR; format: cell-based
Summary of the method: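 Cytoplasmic Ca2+ in cerebellar granule cells was followed by fluo-3 fluorescence, with basal fluorescence (about 4000 units) subtracted. The response is the integrated fluorescence area under the curve, plotted against compound concentration.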

[5] = Cytotoxicity against mouse Neuro2a cells; format: cell-based, N2a; details: read-out: LD50 (the source's name)
[6] = Cytotoxicity in Sprague-Dawley rat CGN cells assessed as LDH release at 100 nM after 2 hrs in presence of 1 uM tetrodotoxin; format: cell-based; details: 0.1 µM
[7] = Cytotoxicity in Sprague-Dawley rat CGN cells assessed as LDH release after 2 hrs in presence of 1 uM tetrodotoxin; format: cell-based
[8] = Increase in extracellular acidification rate in Sprague-Dawley rat CGN cells at 100 nM by cytosensor microphysiometer; format: cell-based; details: 0.1 µM

Row | Compound | EC50 ([1]; read-out: EC50) [µM] | Activity [2] [µM] | Activity [3] | Activity [4] | CC50 [5] [µM] | Activity [6] | EC50 ([1]; read-out: pEC50 (converted)) [µM] | Activity [7] | Activity [8] [%]
1 | C=C1CC(=O)N[C@@H](C)C(=O)N(C)[C@@H](C(C)C)C(=O)NCC(=O)O[C@H](/C(C)=C/C(C)=C/C(C)(C)C)[C@@H]1C | 8.1 | 5 | Non-toxic | Dose-dependent effect and tde | 10 | – | – | – | –
2 | C=C1CC(=O)N[C@@H](C)C(=O)N(C)[C@@H](C(C)C)C(=O)NCC(=O)O[C@H](/C(C)=C/C(C)=C/C(C)(C)C)[C@H]1C | – | – | – | Dose-dependent effect and tde | 10 | – | – | – | –
3 | C=C1CC(=O)N[C@@H](C)C(=O)N(C)[C@@H](C(C)C)C(=O)NCC(=O)O[C@@H](/C(C)=C/C(C)=C/C(C)(C)C)[C@H]1C | – | – | – | Dose-dependent effect and tde | 5 | – | – | – | –
4 | C=C1CC(=O)N[C@@H](C)C(=O)N(C)[C@@H](C(C)C)C(=O)NCC(=O)O[C@@H](/C(C)=C/C(C)=C/C(C)(C)C)[C@@H]1C [ANTILLATOXIN] | 0.042 | 0.041 | 0.1 µM | Dose-dependent effect and tde | 0.18 | Non-toxic | 0.0457 | Non-toxic | 300
